The results in this text go back to ChEMBL document CHEMBL2311322, “On scaffold hopping: challenges in the discovery of sulfated small molecules as mimetics of glycosaminoglycans” (Bioorg Med Chem Lett, 2013).

pIC50: −log10 of the molar value. The source made the active and inactive calls. The calls are words filed in the database; no cut-off is given here.

For assay [1], the target named is T1, Coagulation factor XII (Homo sapiens) (UniProt P00748).
T1 sequence (whole entry): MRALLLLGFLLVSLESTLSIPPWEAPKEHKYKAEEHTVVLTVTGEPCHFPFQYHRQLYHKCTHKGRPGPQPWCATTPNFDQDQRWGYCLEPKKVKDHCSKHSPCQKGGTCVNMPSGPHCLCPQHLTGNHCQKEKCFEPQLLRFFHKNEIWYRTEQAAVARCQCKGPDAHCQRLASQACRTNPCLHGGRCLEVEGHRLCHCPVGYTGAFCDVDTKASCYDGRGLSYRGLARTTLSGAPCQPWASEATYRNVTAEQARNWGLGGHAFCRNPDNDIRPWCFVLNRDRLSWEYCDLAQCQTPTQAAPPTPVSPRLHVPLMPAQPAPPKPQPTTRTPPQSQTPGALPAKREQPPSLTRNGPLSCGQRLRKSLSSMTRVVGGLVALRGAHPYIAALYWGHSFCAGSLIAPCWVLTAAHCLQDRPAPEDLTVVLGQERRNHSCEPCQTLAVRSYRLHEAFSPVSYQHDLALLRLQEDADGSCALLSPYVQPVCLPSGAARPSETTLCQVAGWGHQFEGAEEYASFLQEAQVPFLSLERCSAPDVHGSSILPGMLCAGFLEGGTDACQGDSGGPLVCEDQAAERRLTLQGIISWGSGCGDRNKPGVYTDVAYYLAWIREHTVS
Kind of assay: Inhibition of human coagulation factor 12a using spectrozyme F12a as substrate at 365 uM after 10 mins by spectrophotometric analysis. In outline: (§1)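 Chromogenic substrate hydrolysis screen against each coagulation protease (VIIa, IXa, Xa, XIa, XIIa), each with its appropriate substrate. Inhibitor was tested at a single concentration of 365 μM. Fractional residual activity was taken as the ratio of initial hydrolysis rates with and without inhibitor, read spectrophotometrically.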

Assay [2] concerns the target Coagulation factor XI (Homo sapiens) (UniProt P03951). In words: Inhibition of human coagulation factor 11a at 365 uM after 10 mins by spectrophotometric analysis. In outline:
as §1

The target in assay [3] is Coagulation factor X (Homo sapiens) (UniProt P00742). Kind of assay: Inhibition of human coagulation factor 10a using spectrozyme F10a as substrate at 365 uM after 10 mins by spectrophotometric analysis. In short, it runs like this:
as §1

The target in assay [4] is Coagulation factor IX (Homo sapiens) (UniProt P00740). In words: Inhibition of human coagulation factor 9a using spectrozyme F9a as substrate at 365 uM after 10 mins by spectrophotometric analysis. In short, it runs like this:
as §1

For assay [5], the target named is T2, Coagulation factor VII (Homo sapiens) (UniProt P08709).
T2 sequence (whole entry): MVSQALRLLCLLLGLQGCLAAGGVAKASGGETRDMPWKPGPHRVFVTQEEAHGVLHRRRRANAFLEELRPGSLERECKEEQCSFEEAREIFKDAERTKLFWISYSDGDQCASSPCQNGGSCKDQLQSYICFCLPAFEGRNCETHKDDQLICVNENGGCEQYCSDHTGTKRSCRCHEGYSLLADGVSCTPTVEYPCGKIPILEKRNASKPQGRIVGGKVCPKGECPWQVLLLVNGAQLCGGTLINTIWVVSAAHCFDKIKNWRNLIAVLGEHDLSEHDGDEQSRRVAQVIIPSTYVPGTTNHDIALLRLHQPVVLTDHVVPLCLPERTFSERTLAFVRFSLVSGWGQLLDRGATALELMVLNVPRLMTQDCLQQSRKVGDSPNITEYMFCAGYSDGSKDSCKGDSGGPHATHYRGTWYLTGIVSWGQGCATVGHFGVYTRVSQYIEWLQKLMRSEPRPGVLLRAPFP
In words: Inhibition of human coagulation factor 7a using spectrozyme 7a as substrate at 365 uM after 10 mins by spectrophotometric analysis. In short, it runs like this:
as §1

For assay [6], the target named is Prothrombin (Homo sapiens, UniProt P00734). Kind of assay: Inhibition of human alpha thrombin using spectrozyme TH as substrate. In short, it runs like this: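 Chromogenic assay: initial rate of Spectrozyme TH hydrolysis read spectrophotometrically at pH 7.4 and 25 °C across a range of inhibitor concentrations. Fractional loss of initial rate plotted against log concentration and fitted to a logistic dose–response equation to give IC50.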

Assay [7] has as its system Plasma. Kind of assay: Anticoagulant activity in human plasma assessed as inhibition of Cacl2-induced coagulation after 4 mins by fibrometric analysis. In kind it is functional. In outline:
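Human plasma clotting times were read on a fibrometer in both prothrombin time (PT) and activated partial thromboplastin time (APTT) formats, across a range of inhibitor concentrations. Trend lines of clotting time versus concentration gave the concentration needed to double clotting time (2×PT, 2×APTT).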

The subject of assay [8] is Human alphaherpesvirus 1. Kind of assay: Binding affinity to Herpes simplex virus 1 recombinant Lys25-His332-truncated His6-tagged glycoprotein D expressed in Escherichia coli measured after 3 hrs by affinity co-electrophoretic analysis.

Coagulation factor X (Homo sapiens), sequence (P00742 41-179 limits assumed): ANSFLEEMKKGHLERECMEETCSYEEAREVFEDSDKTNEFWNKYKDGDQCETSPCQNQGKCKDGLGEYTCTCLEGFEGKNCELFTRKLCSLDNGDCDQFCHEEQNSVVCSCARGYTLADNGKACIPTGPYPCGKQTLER
Coagulation factor X (Homo sapiens), sequence (P00742 235-488 limits assumed): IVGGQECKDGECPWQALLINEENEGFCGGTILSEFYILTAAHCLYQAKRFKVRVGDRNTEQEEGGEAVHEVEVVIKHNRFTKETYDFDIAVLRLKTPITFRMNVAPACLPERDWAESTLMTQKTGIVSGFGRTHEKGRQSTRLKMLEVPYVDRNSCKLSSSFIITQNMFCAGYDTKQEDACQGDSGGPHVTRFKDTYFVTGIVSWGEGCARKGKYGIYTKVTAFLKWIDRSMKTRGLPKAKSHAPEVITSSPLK
Coagulation factor XI (Homo sapiens), sequence (P03951 19-387 limits assumed): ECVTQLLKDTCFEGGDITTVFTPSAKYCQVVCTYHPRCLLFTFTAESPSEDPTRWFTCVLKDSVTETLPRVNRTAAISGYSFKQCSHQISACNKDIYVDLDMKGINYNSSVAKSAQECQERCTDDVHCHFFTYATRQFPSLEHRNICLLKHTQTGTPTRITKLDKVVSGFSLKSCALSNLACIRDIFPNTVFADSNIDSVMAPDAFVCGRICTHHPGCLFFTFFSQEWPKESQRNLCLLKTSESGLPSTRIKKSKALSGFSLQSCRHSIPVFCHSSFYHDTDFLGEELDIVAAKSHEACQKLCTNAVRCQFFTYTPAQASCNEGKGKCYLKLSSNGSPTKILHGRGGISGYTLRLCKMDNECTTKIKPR
Coagulation factor XI (Homo sapiens), sequence (P03951 388-625 limits assumed): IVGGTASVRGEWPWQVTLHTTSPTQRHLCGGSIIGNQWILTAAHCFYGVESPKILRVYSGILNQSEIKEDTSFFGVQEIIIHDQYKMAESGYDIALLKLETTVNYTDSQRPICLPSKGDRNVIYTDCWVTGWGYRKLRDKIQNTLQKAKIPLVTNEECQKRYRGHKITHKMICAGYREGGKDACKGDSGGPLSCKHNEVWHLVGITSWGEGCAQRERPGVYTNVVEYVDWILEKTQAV
Coagulation factor IX (Homo sapiens), sequence (P00740 47-191 limits assumed): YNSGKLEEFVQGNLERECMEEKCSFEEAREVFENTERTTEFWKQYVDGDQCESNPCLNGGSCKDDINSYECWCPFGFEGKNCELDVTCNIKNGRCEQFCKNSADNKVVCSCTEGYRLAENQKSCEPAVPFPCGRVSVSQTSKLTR
Coagulation factor IX (Homo sapiens), sequence (P00740 227-461 limits assumed): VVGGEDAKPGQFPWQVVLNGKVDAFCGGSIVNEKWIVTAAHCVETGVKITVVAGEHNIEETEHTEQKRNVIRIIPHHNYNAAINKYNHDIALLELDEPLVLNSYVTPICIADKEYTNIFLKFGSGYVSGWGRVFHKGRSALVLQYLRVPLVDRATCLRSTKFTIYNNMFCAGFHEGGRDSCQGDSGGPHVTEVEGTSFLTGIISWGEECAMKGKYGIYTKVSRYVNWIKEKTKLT

`O=C(Nc1ccc(OS(=O)(=O)O)cc1)c1cccc(N2C(=O)c3ccc(C(=O)Nc4ccc(OS(=O)(=O)O)cc4)cc3C2=O)c1`: the inhibition in assay [1], in assay [3], in assay [4] and in assay [5] was above 20% in each case. For the same compound, the inhibition (as a rule, the change of the read-out against control, counted positive when it falls) in assay [2] was “inactive”. Further, the pIC50 (as a rule, the IC50 on a negative log10 scale, so that one unit is a factor of ten) in assay [6] was 3.54.

In the case of `N#Cc1c(SCC(=O)c2cccc(OS(=O)(=O)O)c2OS(=O)(=O)O)nc([N+](=O)[O-])c(C#N)c1-c1ccc(OCc2ccccc2)cc1`, the inhibition in assay [1], in assay [3], in assay [4] and in assay [5] was above 20% in each case. Besides, the inhibition result in assay [2] was “Active”. The 2PT in assay [7] turned out to be 606 µM. Moreover, the 2aPTT in assay [7] is 550 µM. Besides, in assay [6], the pIC50 was 4.18.

For the compound `O=C(O)C1=C[C@H](O)[C@@H](OS(=O)(=O)O)[C@@H](O[C@H]2[C@H](O)[C@@H](NS(=O)(=O)O)[C@@H](O[C@H]3[C@H](O)[C@@H](OS(=O)(=O)O)[C@@H](O[C@H]4[C@H](O)[C@@H](NS(=O)(=O)O)[C@@H](O[C@H]5[C@H](O)[C@@H](OS(=O)(=O)O)[C@@H](O[C@H]6[C@H](OS(=O)(=O)O)[C@@H](NS(=O)(=O)O)[C@@H](O[C@H]7[C@H](O)[C@@H](OS(=O)(=O)O)[C@@H](O[C@H]8[C@H](O)[C@@H](NS(=O)(=O)O)[C@@H](O)O[C@@H]8COS(=O)(=O)O)O[C@H]7C(=O)O)O[C@@H]6COS(=O)(=O)O)O[C@H]5C(=O)O)O[C@@H]4COS(=O)(=O)O)O[C@H]3C(=O)O)O[C@@H]2COS(=O)(=O)O)O1`, the Activity in assay [8] came out at 19 µM.
